Measured values published in ChEMBL document CHEMBL4715802, “Novel Irreversible Agonists Acting at the A Adenosine Receptor” (J Med Chem, 2016).
The source made the active and inactive calls. The rule behind the calls is not given here.

Each compound was assayed against T1, Adenosine receptor A1 (Homo sapiens) (UniProt P30542) (assay: Binding affinity to human adenosine A1 receptor expressed in Sf9 cells assessed protein melting temperature at 10 uM incubated for 30 mins by Thermo-fluor assay). Conditions: Cell membrane, filed as agonist.
T1 sequence (whole entry): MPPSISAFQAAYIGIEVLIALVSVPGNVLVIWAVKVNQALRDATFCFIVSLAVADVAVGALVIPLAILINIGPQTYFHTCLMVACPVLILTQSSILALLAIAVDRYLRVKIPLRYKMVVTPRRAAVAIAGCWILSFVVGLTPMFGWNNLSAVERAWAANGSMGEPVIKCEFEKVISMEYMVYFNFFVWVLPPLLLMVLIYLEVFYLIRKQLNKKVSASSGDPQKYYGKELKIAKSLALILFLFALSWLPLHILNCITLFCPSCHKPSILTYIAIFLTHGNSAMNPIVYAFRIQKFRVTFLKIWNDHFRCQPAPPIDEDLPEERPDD
Type: cell membranes
Method in brief: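 Human A1AR was purified from Sf9 cells in LMNG/CHS. 0.2 µg receptor was incubated with 10 µM compound for 20 h at 4°C in HEPES pH 7.5 buffer with ADA. CPM dye at 10 µM final was added for 30 min at rt. The sample was heated from 4 to 80°C in 3° steps, holding 90 s each, and fluorescence was read at 380/470 nm to derive Tm. Three experiments in duplicate.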

Compound	Tm [°C]
OC[C@H]1O[C@@H](n2cnc3c(Nc4ccc(CN=C=S)cc4)ncnc32)[C@H](O)[C@@H]1O	42.7

The compounds below were run on Flp-In-CHO (assay: Stimulation of ERK1/2 phosphorylation in Flp-In-CHO cells incubated for 5 mins). Conditions: Cricetulus griseus.
Type: cell-based
Method in brief: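 A1AR-FlpInCHO cells were seeded at 4×10^4/well and serum-starved for about 18 h. Cells were stimulated with agonist for 5 min at 37°C, then lysed, and pERK1/2 was detected by SureFire. […] Curves were fitted for pEC50 and Emax. Three experiments in duplicate.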

Compound	Activity
O=C(NCCCCCCNc1ncnc2c1ncn2[C@@H]1O[C@H](CO)[C@@H](O)[C@H]1O)c1ccc(S(=O)(=O)F)cc1	inactive
OC[C@H]1O[C@@H](n2cnc3c(NCCCCCCCCCCN=C=S)ncnc32)[C@H](O)[C@@H]1O	inactive
OC[C@H]1O[C@@H](n2cnc3c(Nc4ccc(CN=C=S)cc4)ncnc32)[C@H](O)[C@@H]1O	inactive
OC[C@H]1O[C@@H](n2cnc3c(NCCNC(=S)Nc4ccc(N=C=S)cc4)ncnc32)[C@H](O)[C@@H]1O	inactive
O=C(NCc1ccc(Nc2ncnc3c2ncn3[C@@H]2O[C@H](CO)[C@@H](O)[C@H]2O)cc1)C1=CC2C=CC1CC2 (stereo not given in full)	inactive

What follows are compounds tested against T2, Adenosine receptor A1 (Homo sapiens, UniProt P30542) (assay: Irreversible agonist activity at human adenosine A1 receptor expressed in Flp-In-CHO cells assessed as stimulation of ERK1/2 phosphorylation incubated for 5 mins). Conditions: not given.
T2 sequence (P30542 whole entry): T1 sequence (whole entry)
Type: cell-based

Compound	EC50 [nM]
OC[C@H]1O[C@@H](n2cnc3c(NCCCCCCCCCCN=C=S)ncnc32)[C@H](O)[C@@H]1O	79.4
OC[C@H]1O[C@@H](n2cnc3c(Nc4ccc(CN=C=S)cc4)ncnc32)[C@H](O)[C@@H]1O	20
OC[C@H]1O[C@@H](n2cnc3c(NCCNC(=S)Nc4ccc(N=C=S)cc4)ncnc32)[C@H](O)[C@@H]1O	3.16
O=C(NCc1ccc(Nc2ncnc3c2ncn3[C@@H]2O[C@H](CO)[C@@H](O)[C@H]2O)cc1)C1=CC2C=CC1CC2 (stereo not given in full)	1.58

What follows are compounds tested against Adenosine receptor A2a (Homo sapiens, UniProt P29274) (assay: Irreversible agonist activity at human adenosine A2A receptor expressed in Flp-In-CHO cells assessed as effect on forskolin-induced cAMP accumulation incubated for 30 mins by LANCE cAMP detection assay). Conditions: not given.
Type: functional, cell-based

Chain of Adenosine receptor A2a (P29274 whole entry): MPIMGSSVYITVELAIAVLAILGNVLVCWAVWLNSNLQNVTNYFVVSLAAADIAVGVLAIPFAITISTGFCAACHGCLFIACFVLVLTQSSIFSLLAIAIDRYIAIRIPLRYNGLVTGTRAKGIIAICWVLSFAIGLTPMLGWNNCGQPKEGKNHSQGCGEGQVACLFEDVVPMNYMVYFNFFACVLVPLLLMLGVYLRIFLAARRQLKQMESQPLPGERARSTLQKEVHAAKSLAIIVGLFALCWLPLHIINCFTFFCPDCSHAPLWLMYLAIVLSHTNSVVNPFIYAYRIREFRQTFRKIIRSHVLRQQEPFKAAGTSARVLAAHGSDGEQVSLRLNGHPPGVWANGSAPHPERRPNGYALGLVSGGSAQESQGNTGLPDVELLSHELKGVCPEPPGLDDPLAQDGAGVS

Compound	EC50 [nM]
OC[C@H]1O[C@@H](n2cnc3c(Nc4ccc(CN=C=S)cc4)ncnc32)[C@H](O)[C@@H]1O	646

Each compound was assayed against T1, Adenosine receptor A1 (Homo sapiens) (assay: Irreversible agonist activity at human adenosine A1 receptor expressed in Flp-In-CHO cells assessed as induction of positive change of cellular impedance at 1 uM incubated for 2 hrs by xCELLigence real-time cell analysis). Conditions: filed as agonist.
Type: cell-based
Method in brief: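 A1AR-FlpInCHO cells were serum-starved for about 18 h and equilibrated for at least 1 h at 37°C. 1 µM agonist or vehicle was added and impedance was recorded at 15 s intervals. […] Three experiments in duplicate.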

Compound	Activity
OC[C@H]1O[C@@H](n2cnc3c(NCCCCCCCCCCN=C=S)ncnc32)[C@H](O)[C@@H]1O	Active
OC[C@H]1O[C@@H](n2cnc3c(Nc4ccc(CN=C=S)cc4)ncnc32)[C@H](O)[C@@H]1O	Active
O=C(NCc1ccc(Nc2ncnc3c2ncn3[C@@H]2O[C@H](CO)[C@@H](O)[C@H]2O)cc1)C1=CC2C=CC1CC2 (stereo not given in full)	Active

The compounds below were run against T1, Adenosine receptor A1 (Homo sapiens) (assay: Irreversible agonist activity at human adenosine A1 receptor expressed in Flp-In-CHO cells assessed as induction of positive change of cellular impedance at 1 uM incubated for 1.5 hrs followed by addition of 1 uM A1AR selective antagonist SLV320 by xCELLigence real-time cell analysis). Conditions: filed as agonist.
Type: cell-based
Method in brief: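 A1AR-FlpInCHO cells were seeded at 4×10^4/well, serum-starved for about 18 h, and equilibrated in the impedance reader for at least 1 h at 37°C. Cells were exposed to 1 µM agonist and impedance was recorded every 15 s. After about 1.5–1.7 h, 1 µM SLV320 was added and recording continued. […] Three experiments in duplicate.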

Compound	Activity
OC[C@H]1O[C@@H](n2cnc3c(Nc4ccc(CN=C=S)cc4)ncnc32)[C@H](O)[C@@H]1O	Active
OC[C@H]1O[C@@H](n2cnc3c(NCCNC(=S)Nc4ccc(N=C=S)cc4)ncnc32)[C@H](O)[C@@H]1O	Active

The compounds below were run against T3, Adenosine receptor A3 (Homo sapiens, UniProt P0DMS8) (assay: Irreversible agonist activity at human adenosine A3 receptor expressed in Flp-In-CHO cells assessed as effect on forskolin-induced cAMP accumulation incubated for 30 mins by LANCE cAMP detection assay). Conditions: not given.
T3 sequence (P0DMS8 whole entry): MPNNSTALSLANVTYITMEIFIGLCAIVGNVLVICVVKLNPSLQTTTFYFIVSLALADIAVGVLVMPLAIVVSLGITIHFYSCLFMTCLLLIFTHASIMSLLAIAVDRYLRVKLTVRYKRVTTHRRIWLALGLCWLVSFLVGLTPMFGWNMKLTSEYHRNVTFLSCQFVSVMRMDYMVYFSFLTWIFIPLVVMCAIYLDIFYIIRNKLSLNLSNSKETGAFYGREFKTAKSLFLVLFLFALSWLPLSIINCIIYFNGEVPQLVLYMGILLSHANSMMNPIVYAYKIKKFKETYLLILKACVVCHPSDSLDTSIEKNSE
Type: functional, cell-based
Method in brief: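 For Gi/o-coupled A1 or A3 FlpInCHO cells, cells were preincubated for 30 min at 37°C in stimulation buffer containing 10 µM rolipram. Agonist (10 pM–10 µM) was then added with 3 µM forskolin for 30 min at 37°C. The reaction was stopped with ethanol, cells were lysed, and cAMP was read by LANCE TR-FRET. […] Three to four experiments in duplicate.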

Compound	EC50 [nM]
OC[C@H]1O[C@@H](n2cnc3c(Nc4ccc(CN=C=S)cc4)ncnc32)[C@H](O)[C@@H]1O	347

What follows are compounds tested against T4, Adenosine receptor A2b (Homo sapiens, UniProt P29275) (assay: Irreversible agonist activity at human adenosine A2B receptor expressed in Flp-In-CHO cells assessed as effect on forskolin-induced cAMP accumulation incubated for 30 mins by LANCE cAMP detection assay). Conditions: not given.
T4 sequence (P29275 whole entry): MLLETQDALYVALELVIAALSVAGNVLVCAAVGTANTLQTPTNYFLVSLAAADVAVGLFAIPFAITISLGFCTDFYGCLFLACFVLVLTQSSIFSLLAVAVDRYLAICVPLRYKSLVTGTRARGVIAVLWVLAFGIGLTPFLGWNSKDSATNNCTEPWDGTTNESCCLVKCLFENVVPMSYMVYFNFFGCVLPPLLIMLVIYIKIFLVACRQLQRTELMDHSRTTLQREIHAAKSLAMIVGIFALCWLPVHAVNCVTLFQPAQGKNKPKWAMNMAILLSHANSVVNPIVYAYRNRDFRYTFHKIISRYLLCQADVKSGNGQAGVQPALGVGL
Type: functional, cell-based
Method in brief: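 A2BAR-FlpInCHO cells in stimulation buffer with rolipram were exposed to agonist with no preincubation, then stopped with ethanol, lysed, and cAMP was detected by LANCE. Three to four experiments in duplicate.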

Compound	EC50 [nM]
OC[C@H]1O[C@@H](n2cnc3c(Nc4ccc(CN=C=S)cc4)ncnc32)[C@H](O)[C@@H]1O	708

These compounds were tested on Flp-In-CHO (assay: Effect on forskolin-induced cAMP accumulation in Flp-In-CHO cells incubated for 30 mins by LANCE cAMP detection assay). Conditions: Cricetulus griseus.
Type: functional, cell-based

Compound	Activity
OC[C@H]1O[C@@H](n2cnc3c(Nc4ccc(CN=C=S)cc4)ncnc32)[C@H](O)[C@@H]1O	inactive

What follows are compounds tested against T2, Adenosine receptor A1 (assay: Irreversible agonist activity at human adenosine A1 receptor expressed in Flp-In-CHO cells assessed as effect on forskolin-induced cAMP accumulation incubated for 30 mins by LANCE cAMP detection assay). Conditions: not given.
Type: functional, cell-based
Method in brief: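 For Gi/o-coupled A1 or A3 FlpInCHO cells, cells were preincubated for 30 min at 37°C in stimulation buffer containing 10 µM rolipram. Agonist (10 pM–10 µM) was then added with 3 µM forskolin for 30 min at 37°C. The reaction was stopped with ethanol, cells were lysed, and cAMP was read by LANCE TR-FRET. Three to four experiments in duplicate.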

Compound	EC50 [nM]
OC[C@H]1O[C@@H](n2cnc3c(Nc4ccc(CN=C=S)cc4)ncnc32)[C@H](O)[C@@H]1O	269
